An excerpt weighted towards active compounds, which were near 1.8% of everything screened.
HKDC1 inhibitor – HKDC1 hexokinase inhibitors, primary screen, biochemical, fluorescence, uHTS. 340,000 tested, 0.16% active. Q2TB90. recombinant HKDC1, G6PDH/diaphorase resazurin coupled fluorescence. inhibition, % at 20 µM. AID 493160, 2011;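 active means inhibition above about 35% when tested at 20 µM, limit read from the data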
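test system = in-house recombinant HK5 (HKDC1) enzyme | amount = HKDC1 at 5 µg/mL | control set = DMSO-enzyme wells negative, buffer-substituted wells positive | compound = one dose of 20 µM, 1% DMSO | schedule = reaction time 90 min, room temperature, protected from light | technique = resorufin fluorescence at 613 nm | reagent = glucose with 1 mM ATP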
ATG4B inhibitor – ATG4B protease inhibitors, primary screen, biochemical, fluorescence, uHTS; 340,000 tested, 0.51% active; AID 504462, 2011; inhibition, % at 8.33 µM; Cysteine protease ATG4B (Homo sapiens), Q9Y4P1; ATG4B cleavage of LC3-PLA2, NBD-HPC fluorescence, 1 h; in the data active means inhibition above about 40%
LANA-H2A inh – blockers of LANA interaction with H2A/H2B – biochemical, FP readout, HTS, primary screen; 320,000 tested, 0.6% active; Protein LANA1 (Human herpesvirus 8 type P (isolate GK18)), Q9QR71; cell-free LANA-H2A/H2B peptide, fluorescence polarization; AID 2629, 2010; inhibition, % (no concentration beside the values); in the data active means inhibition mostly above about 10%, no sharp cut-off; inactive means mostly below about 6.7%
Bfl-1 A1 inh – caspase 3/7 activation in MEF A1-2A-BIM cells, primary screen, A1 inhibitor project, cell-based, luminescence, HTS | Caspase-Glo 3/7 luminescence, 3 h; percent of clofoctol response, vehicle zero | caspase activation, % (concentration not given with the values) | 330,000 tested, 0.066% active | AID 2462, 2010;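 active means over half of replicate activation scores above 10%, or exactly half above 10 with the replicate mean above 10; inconclusive means replicate mean below 10 yet half the replicates above 10; inactive means over half of replicates below 10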
HDAC3 inh – HDAC3 deacetylase inhibitors, primary screen, biochemical, fluorescence, cell-free homogeneous; Histone deacetylase 3 (Homo sapiens), O15379; recombinant HDAC3, fluorogenic peptide/trypsin coupled; inhibition, % at 8.3 µM; 320,000 tested, 0.15% active; AID 2718, 2010; in the data active means inhibition above about 26%, passing the limit was not always enough; inconclusive means no clear call, values can overlap the other calls
Target sequence (O15379 whole entry, looked up): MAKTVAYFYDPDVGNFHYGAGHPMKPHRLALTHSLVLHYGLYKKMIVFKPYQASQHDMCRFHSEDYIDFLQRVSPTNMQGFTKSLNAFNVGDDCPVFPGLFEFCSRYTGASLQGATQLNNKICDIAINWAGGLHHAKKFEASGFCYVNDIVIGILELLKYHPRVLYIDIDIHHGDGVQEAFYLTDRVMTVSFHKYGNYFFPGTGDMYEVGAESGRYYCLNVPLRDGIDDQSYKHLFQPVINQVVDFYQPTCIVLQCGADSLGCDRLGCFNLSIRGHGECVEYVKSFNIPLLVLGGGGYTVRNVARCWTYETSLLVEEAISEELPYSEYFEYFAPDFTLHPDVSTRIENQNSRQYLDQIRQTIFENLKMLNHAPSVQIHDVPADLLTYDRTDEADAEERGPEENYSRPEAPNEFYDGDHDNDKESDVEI
AI-2 QS mod – Vibrio harveyi AI-2 quorum sensing modulators, primary screen, JMH597 strain, luminescence/OD600 ratio; Vibrio harveyi JMH597 AI-2 luminescence/OD600 ratio, 9 h; hits give low values; strain lacks LuxN and CqsS sensors; 0 = neutral-control median; activity change, % at 7.5 µM; 300,000 tested, 0.4% active; in the data active means activity change below about -75%, passing the limit was not always enough; inconclusive means no clear call, values can overlap the other calls;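 further: luminescence divided by OD600 gain over 9 h not by final OD600 alone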
HKDC1 act conf – HKDC1 hexokinase activators, confirmation, biochemical, single concentration. inhibition, % at 20 µM. shares compounds with HKDC1 inhibitor. recombinant HKDC1, G6PDH/diaphorase resazurin fluorescence; hits give low values. 740 tested, 14% active. AID 504708, 2011;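 active means inhibition at or below a set negative limit, negative inhibition meaning the enzyme was activated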
Each line names hits and unclear results; the compound was inactive in the other large screens (follow-up assays come after a bar, where shown).

Cc1cc(=O)oc2cc(OCC(=O)NCCN3CCOCC3)ccc12	none
COc1cc(/C=C2\SC(c3ccccc3)=NC2=O)cc(Cl)c1O	HKDC1 inhibitor 49.4 (no result: LANA-H2A inh, Bfl-1 A1 inh, HDAC3 inh) | HKDC1 act conf inactive
CC1(C)C(=O)Nc2ccccc2N1C(=O)COC(=O)c1cc(Cl)cc(Cl)c1	none (no result: AI-2 QS mod) | HKDC1 act conf -50.1
OCC1(CCCc2ccccc2)CCN(Cc2cnc(N3CCOCC3)s2)CC1	none
Cc1ccc(S(=O)(=O)NCc2ccccc2)cc1C(=O)NCCc1ccc(S(N)(=O)=O)cc1	none (no result: AI-2 QS mod)
COc1cccc(C(=O)NCC(c2ccco2)N2CCc3ccccc3C2)c1 (stereo not given)	none | HKDC1 act conf inactive
COc1cc(N=c2ssnc2Cl)cc(OC)c1	HDAC3 inh inconclusive | HKDC1 act conf inactive
O=C(Nc1cc2c(cc1Br)OCCO2)c1ccc(=O)[nH]c1	HDAC3 inh inconclusive (no result: AI-2 QS mod)
CC(OC(=O)c1cccc(S(=O)(=O)N2CCCC2)c1)C(=O)NC1CCCCC1C (stereo not given)	none
Cn1c(=O)c2c(O)c([N+](=O)[O-])c(=O)n(C)c2n(C)c1=O	none
CNCc1ccccc1Sc1cc(O)ccc1O	HKDC1 inhibitor 64.2 (no result: AI-2 QS mod) | HKDC1 act conf inactive
COc1cc(/C=C2\SC(=S)N(c3cccnc3)C2=O)ccc1O	HKDC1 inhibitor 38.2 | HKDC1 act conf inactive
Cn1c(SSc2ccc(-c3cccnc3)n2C)ccc1-c1cccnc1	none (no result: LANA-H2A inh, Bfl-1 A1 inh, HDAC3 inh, AI-2 QS mod) | HKDC1 act conf -247.7
CCOc1cc(C#N)ccc1OCC(=O)NNC(=O)CC1CCS(=O)(=O)C1 (stereo not given)	none (no result: LANA-H2A inh, Bfl-1 A1 inh, HDAC3 inh, AI-2 QS mod)
CCN(CC)C(=O)[C@H]1CC(CC(=O)NCCC2=CCCCC2)C(=O)N2CCc3c([nH]c4ccc(OC)cc34)[C@]12C (stereo not given in full)	none (no result: ATG4B inhibitor, LANA-H2A inh, Bfl-1 A1 inh, HDAC3 inh, AI-2 QS mod)
C/C(CC(=O)Nc1ccc(C)c(Cl)c1)=N\NC(=O)C1CCCCC1	none
O=C1C(Cl)=C(NC(=O)c2ccccc2)C(=O)C(Cl)=C1NC(=O)c1ccccc1	HKDC1 inhibitor 43.5, HDAC3 inh inconclusive | HKDC1 act conf inactive
O=C1NN(c2ccccc2)C(=O)/C1=C/c1ccc(Sc2ccc(Cl)cc2)o1	HKDC1 inhibitor 41.8 | HKDC1 act conf inactive
COc1cc(/C=C2\SC(c3ccc(C)cc3)=NC2=O)cc(OC)c1OC	none
COc1cc(/C=C2/C(=O)NN(c3ccc(Cl)c(Cl)c3)C2=O)cc([N+](=O)[O-])c1O	HKDC1 inhibitor 49.6 (no result: HDAC3 inh) | HKDC1 act conf inactive
CN(C)C(CNC(=O)C1CCN(S(=O)(=O)c2cccc(Cl)c2Cl)CC1)c1ccccc1 (stereo not given)	none
COc1ccccc1NC(=O)CSCc1cc(=O)n2ccsc2n1	none
O=C(c1ccco1)n1nc(NCc2ccccc2)nc1NCc1ccccc1	none
CCCCC1=NN(C(=O)c2ccco2)C(O)(C(F)(F)F)C1 (stereo not given)	none
COc1ccc(/C=C/C(=O)NC(=S)NNC(=O)c2cnccn2)cc1	none | HKDC1 act conf -58.3
O=C(CNC(=O)C(c1ccccc1)c1ccccc1)N/N=C/c1ccc(O)cc1O	none
COc1ccc(-c2csc(Nc3ccc(S(N)(=O)=O)cc3)n2)cc1	none | HKDC1 act conf inactive
COc1cc(NC(=O)C(C)Oc2ccccc2)ccc1NC(=O)COc1ccccc1 (stereo not given)	none
COc1ccc(S(=O)(=O)N2CCOCC2)cc1NC(=O)COc1ccc2ccc(=O)oc2c1	none (no result: AI-2 QS mod)
COC(=O)c1ccc(C(=O)OC)c(NC(=O)COC(=O)C2CCCCC2)c1	none
COc1cc(/C=N/NC(=O)CCN2CCN(C(c3ccccc3)c3ccccc3)CC2)ccc1O	none
COc1ccc(C(=O)N/N=C/c2ccc(OC(=O)c3cccs3)cc2)cc1	none
Cc1cc(C(=O)COC(=O)c2cc(O)c3ccccc3c2O)c(C)n1CC1CCCO1 (stereo not given)	HKDC1 inhibitor 46.6 (no result: LANA-H2A inh, Bfl-1 A1 inh, HDAC3 inh, AI-2 QS mod) | HKDC1 act conf inactive
Cc1ccc(/C=C/c2nc3sc(C(=O)O)c(C)c3c(=O)[nH]2)cc1[N+](=O)[O-]	HKDC1 inhibitor 47.2 | HKDC1 act conf inactive
Cc1ccc(Sc2ccc(/C=C3/C(=O)NN(c4ccccc4)C3=O)o2)cc1	HKDC1 inhibitor 35.1 (no result: HDAC3 inh) | HKDC1 act conf inactive
NC(=O)CCn1c2ccccc2c2ccccc21	none
CCN(CC)c1ccc(NC(=O)c2ccccc2Br)cc1S(=O)(=O)Nc1ccccc1OC	none (no result: LANA-H2A inh, HDAC3 inh) | HKDC1 act conf inactive
Nc1nc(=S)c2[nH]c(=S)[nH]c2[nH]1	none (no result: LANA-H2A inh, Bfl-1 A1 inh, HDAC3 inh, AI-2 QS mod)
COc1cc(/C=C2\SC(c3ccc(C)cc3)=NC2=O)ccc1O	none | HKDC1 act conf inactive
Cc1cc(C)cc(N=Cc2ccc([N+](=O)[O-])s2)c1	none
COc1ccc(S(=O)(=O)N2CCN(C(=O)c3cc4c(s3)CCC4)CC2)cc1	none (no result: AI-2 QS mod) | HKDC1 act conf inactive
COc1ccc(S(=O)(=O)N2CCOCC2)cc1NC(=O)Cn1nnc2ccccc2c1=O	none
CCn1c(SCC(=O)OC2CCCCC2)nc2ccccc2c1=O	none
CC(=O)Nc1ccc(S(=O)(=O)Nc2nc3ccccc3nc2Nc2cccc(O)c2)cc1	none
O=C(CCn1c(=S)[nH]c2cc3c(cc2c1=O)OCO3)N1CCc2ccccc2C1	none (no result: HKDC1 inhibitor, ATG4B inhibitor)
CC1(C)CC[C@]2(C(=O)n3ccnc3)CC[C@]3(C)[C@H](C(=O)C=C4[C@@]5(C)C=C(C#N)C(=O)C(C)(C)[C@@H]5CC[C@]43C)[C@@H]2C1	HKDC1 inhibitor 47.9 (no result: LANA-H2A inh, Bfl-1 A1 inh, HDAC3 inh, AI-2 QS mod) | HKDC1 act conf inactive
CC(C)(C)N=C1NN=C(c2ccc(S(=O)(=O)N3CCCCC3)cc2)CS1	none (no result: HDAC3 inh) | HKDC1 act conf inactive
NC(=O)[C@H]1CC2(CC(c3cccc(NC(=O)[C@H]4CCC(=O)N4)c3)=NO2)CN1C(=O)c1ccccc1 (stereo not given in full)	HKDC1 inhibitor 38.8 | HKDC1 act conf inactive
CCC1=NN2C(=N)/C(=C\c3ccc(OCc4cc(=O)n5nc(CC)sc5n4)c(OC)c3)C(=O)N=C2S1	none (no result: LANA-H2A inh, Bfl-1 A1 inh, HDAC3 inh) | HKDC1 act conf inactive
CCN(C(=O)Cn1c(=O)oc2ccccc21)c1ccc(C)c(C)c1	none
CC(=O)Nc1ccc(C2=NNC(=Nc3ccc(S(=O)(=O)N4CCOCC4)cc3)SC2)cc1	none | HKDC1 act conf -233.7
COCCNc1ccc([N+](=O)[O-])cc1C(=O)Nc1cccc(C)n1	none | HKDC1 act conf inactive
Fc1ccc(N=C2NN=C(c3cc(F)ccc3F)CS2)cc1	none (no result: AI-2 QS mod) | HKDC1 act conf -131.9
O=C(NC(=S)NNC(=O)c1cnccn1)c1ccc(F)cc1	AI-2 QS mod -89.4 | HKDC1 act conf -36.1
Fc1ccccc1N=C1NN=C(c2ccccc2)CS1	none | HKDC1 act conf -53.4

High-throughput results: PubChem, several laboratories
